{
  "source": "paper PMC6038876",
  "about": "(Drug Design, Development and Therapy, 2018)",
  "key": {"[1]": {"assay": "Kinetic solubility study of SNMSDs and EDR in SIF pH 6.8", "type": "physicochemical"}, "[2]": {"assay": "In vitro dissolution study", "type": "physicochemical", "summary_of_the_method": "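USP type II (paddle) apparatus at 37°C and 50 rpm, with 900 mL of SGF (pH 1.2) or SIF (pH 6.8). Samples were taken at 5, 15, 30, 45, 60, 90 and 120 min, with media replaced, then passed through a 0.45 µm filter and diluted with mobile phase as needed. They were quantified by HPLC-UV at 240 nm (water:methanol:acetic acid 100:100:1, 1 mL/min). Release data were fitted to zero-order, first-order, Higuchi, Hixson–Crowell and Korsmeyer–Peppas models. f1 and f2 were calculated comparing the unformulated and formulated drug profiles.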"}, "[3]": {"settings": "pH 8–10; cited from earlier work"}, "[4]": {"settings": "cited from earlier work"}, "P-glycoprotein (Pgp)": {"system": "P-glycoprotein (Pgp)", "settings": "cited from earlier work"}, "UGT enzymes": {"system": "UGT enzymes", "settings": "cited from earlier work"}, "[5]": {"assay": "Solubility of EDR, PM and NEF in simulated body fluids and water"}, "[6]": {"system": "glucuronidation of EDR in rat liver microsomes", "assay": "Microsomal incubation assay of EDR glucuronidation", "type": "in vitro ADME", "settings": "SOL 1%"}, "[7]": {"assay": "Miscibility study: solubility of EDR in polymeric carrier solutions", "settings": "10% (w/v) polymer in water"}, "[8]": {"settings": "dissolution profiles in SGF vs SIF"}},
  "data": [
    {"molecule": "CC1=NN(c2ccccc2)C(=O)C1", "note": "[EDR, 3-methyl-1-phenyl-2-pyrazolin-5-one]", "values": [
      {"measurement": "solubility", "setting": "[1]", "result": "2290 ± 320", "unit": "µg/mL"},
      {"measurement": "release kinetic model followed", "setting": "[2]; SGF", "result": "Hixson–Crowell"},
      {"measurement": "release kinetics: First order", "setting": "[2]; SGF", "result": 0.834},
      {"measurement": "release kinetics: Higuchi matrix", "setting": "[2]; SGF", "result": 0.8501},
      {"measurement": "release kinetics: Hixson–Crowell", "setting": "[2]; SGF", "result": 0.9216},
      {"measurement": "release kinetics: Korsmeyer–Peppas", "setting": "[2]; SGF", "result": 0.8636},
      {"measurement": "release kinetics: Zero order", "setting": "[2]; SGF", "result": 0.6077},
      {"measurement": "release / dissolution in SGF", "setting": "[2]; SGF (pH 1.2), within 15 min", "result": 100, "unit": "%"},
      {"measurement": "release kinetic model followed", "setting": "[2]; SIF", "result": "Korsmeyer–Peppas"},
      {"measurement": "release kinetics: First order", "setting": "[2]; SIF", "result": 0.9609},
      {"measurement": "release kinetics: Higuchi matrix", "setting": "[2]; SIF", "result": 0.97},
      {"measurement": "release kinetics: Hixson–Crowell", "setting": "[2]; SIF", "result": 0.9718},
      {"measurement": "release kinetics: Korsmeyer–Peppas", "setting": "[2]; SIF", "result": 0.9895},
      {"measurement": "release kinetics: Zero order", "setting": "[2]; SIF", "result": 0.7947},
      {"measurement": "release mechanism", "setting": "[2]; SIF", "result": "anomalous transport (non-Fickian)"},
      {"measurement": "release in SIF", "setting": "[2]; SIF (pH 6.8), in 120 min", "result": 85, "unit": "%"},
      {"measurement": "f1 value (dissimilarity factor)", "setting": "[2]; [8]", "result": 26},
      {"measurement": "f2 value (similarity factor)", "setting": "[2]; [8]", "result": 14},
      {"measurement": "dissolution", "setting": "[2]; within 15 min in the 900 mL of dissolution media", "result": 100, "unit": "%"},
      {"measurement": "degradation at alkaline conditions", "setting": "[3]", "result": "dramatic degradation"},
      {"measurement": "solubility in SGF", "setting": "[4]", "result": "8260 ± 1420", "unit": "µg/mL"},
      {"measurement": "substrate of P-glycoprotein (Pgp)", "setting": "P-glycoprotein (Pgp)", "result": "substrate"},
      {"measurement": "substrate of UGT enzymes", "setting": "UGT enzymes", "result": "substrate"},
      {"measurement": "solubility in SGF (pH 1.2) compared to solubility in water", "setting": "[5]; SGF pH 1.2", "result": 4.46, "unit": "fold"},
      {"measurement": "solubility in SIF compared to solubility in water", "setting": "[5]; SIF pH 6.8 and 7.4", "result": "insignificant difference"}
    ]},
    {"molecule": "CC1(C)C2CCC1(C)C(O)C2", "note": "(stereo not drawn) [borneol]", "values": [
      {"measurement": "inhibitory effect on glucuronidation of EDR", "setting": "[6]", "result": 37.56, "unit": "%"}
    ]},
    {"molecule": "hydroxypropyl-β-cyclodextrin [HP-β-CD]", "values": [
      {"measurement": "improvement in the aqueous solubility of EDR", "setting": "[7]", "result": 3.49, "unit": "fold"}
    ]}
  ]
}
